# Measured values reported in PMC11684312 (Nature chemistry, 2024).
# What was measured:
# [1] = target: WT LIMK1-NanoLuc (Homo sapiens, UniProt P53667); assay: LIMK1 NanoBRET target engagement assay, WT; assay type: cell-based; conditions: HEK293T cells, 0.5 μM K-10 tracer, 3 h
# How it was run: (§1)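 HEK293T cells in Opti-MEM without phenol red with 1% FBS (2x10^5 cells/mL) were transfected with WT or C349A LIMK1-NanoLuc plasmid (1 μg/mL) plus carrier DNA (9 μg/mL) for 20 h at 37 °C/5% CO2. K-10 tracer and test compound (diluted from 1000x DMSO stocks) were added for 3 h at 37 °C. Donor 450 nm and acceptor 610 nm were read after substrate/inhibitor (2 min, RT). Untransfected background was subtracted, mBU calculated, then normalized to DMSO. Triplicate wells.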
# [2] = target: C349A LIMK1-NanoLuc (Homo sapiens, UniProt P53667, C349A); assay: LIMK1 NanoBRET target engagement assay, C349A; assay type: cell-based; conditions: HEK293T cells, C349A-LIMK1 mutant, 3 h
# Chain of C349A LIMK1-NanoLuc (P53667 whole entry C349A): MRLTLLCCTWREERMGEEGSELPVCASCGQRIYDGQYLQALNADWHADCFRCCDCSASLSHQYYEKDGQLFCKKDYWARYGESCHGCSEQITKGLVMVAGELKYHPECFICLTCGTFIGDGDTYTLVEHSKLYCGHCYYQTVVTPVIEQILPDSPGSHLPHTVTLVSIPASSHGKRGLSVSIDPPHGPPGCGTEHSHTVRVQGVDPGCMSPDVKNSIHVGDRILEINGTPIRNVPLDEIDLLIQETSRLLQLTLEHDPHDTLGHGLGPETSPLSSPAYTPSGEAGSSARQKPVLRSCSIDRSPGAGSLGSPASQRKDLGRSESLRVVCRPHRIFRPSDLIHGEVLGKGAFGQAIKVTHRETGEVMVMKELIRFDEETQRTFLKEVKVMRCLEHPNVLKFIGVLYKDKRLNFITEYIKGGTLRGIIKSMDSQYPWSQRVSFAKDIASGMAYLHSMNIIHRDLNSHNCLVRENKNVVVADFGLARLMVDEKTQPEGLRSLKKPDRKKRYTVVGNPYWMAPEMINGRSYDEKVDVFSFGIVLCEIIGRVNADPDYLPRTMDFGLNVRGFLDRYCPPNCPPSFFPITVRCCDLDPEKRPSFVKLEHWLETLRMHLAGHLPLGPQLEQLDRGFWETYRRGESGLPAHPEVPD
# How it was run: as §1
# Chain of WT LIMK1-NanoLuc (P53667 whole entry): as the sequence (P53667 whole entry C349A) above, with A349C counted along it
smiles,measurement,setting,value
COc1ccc(N(C(=O)Nc2c(C)cccc2C)c2cc(Nc3ccc(N4CCN(C)CC4)cc3)ncn2)c(OC)c1 [HG-9-91-01],BRET signal (NanoBRET K-10 tracer),[1],decreased NanoBRET signals
same,BRET signal (NanoBRET K-10 tracer),[2],decreased NanoBRET signals
